Laboratory results as given in ChEMBL document CHEMBL1157292, “(+)-agelasine D: improved synthesis and evaluation of antibacterial and cytotoxic activities” (J Nat Prod, 2006).
Converted amounts (≈) assume the structure as drawn. The source made the active and inactive calls. No cut-off for these calls is given here.

Tests used:
[1] = system: Escherichia coli; assay: Antibacterial activity against Escherichia coli ATCC 25922 by standard broth microdilution technique; assay type: functional
Outline: (§1)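 Exponential-phase cultures were diluted to a final inoculum of 1 × 10⁶ CFU/mL and mixed 1:1 with serial dilutions made in double-distilled water. Medium was 2% bactopeptone water for S. aureus, E. coli and P. aeruginosa, and brain heart infusion broth for E. faecalis and S. pyogenes. Incubated at 37 °C overnight. MIC was the lowest concentration without visible growth. Gentamycin served as internal control.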

[2] = Cytotoxicity against human RPMI 8226/s cells after 72 hrs by fluorometric microculture cytotoxicity assay; assay type: functional, cell-based; conditions: RPMI8226/S
Outline: (§2)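 FMCA method: compounds dissolved in 10% DMSO were tested at 10 concentrations, 0.15625–80 μM, each in triplicate. Plates included solvent, medium, Triton X-100 and PBS controls. Cells were exposed for 72 h, washed with PBS, and incubated with FDA for 40 min. Fluorescence, proportional to living cells, gave a survival index at each concentration. Values are mean ± SEM of triplicates, fitted by nonlinear regression.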

[3] = system: Bacteroides fragilis; assay: Antibacterial activity against Bacteroides fragilis DSM 2151 by standard broth microdilution technique; assay type: functional
Outline: (§3)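 Strains kept at -80 °C and grown on blood agar at 35 °C for 24 h before testing. DMSO stocks were serially 2-fold diluted in reduced Wilkins-Chalgren broth to final 0.125–32 μg/mL. Colony suspension was set to 0.5 McFarland and diluted 1:10 (~1.5 × 10⁷ CFU/mL); 10 μL was added per well, in triplicate. Incubated anaerobically at 35 °C for 48 h. MIC was the lowest concentration without visible growth. Tests were repeated at least once.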

[4] = system: Bacteroides thetaiotaomicron; assay: Antibacterial activity against Bacteroides thetaiotaomicron DSM 2255 by standard broth microdilution technique; assay type: functional; outline: as §3
[5] = system: Staphylococcus aureus; assay: Antibacterial activity against Staphylococcus aureus ATCC 25923 by standard broth microdilution technique; assay type: functional; outline: as §1
[6] = system: Pseudomonas aeruginosa; assay: Antibacterial activity against Pseudomonas aeruginosa ATCC 27853 by standard broth microdilution technique; assay type: functional; outline: as §1
[7] = system: Enterococcus faecalis; assay: Antibacterial activity against Enterococcus faecalis by standard broth microdilution technique; assay type: functional; outline: as §1
[8] = Cytotoxicity against human CEM/s cells after 72 hrs by fluorometric microculture cytotoxicity assay; assay type: functional, cell-based; outline: as §2
[9] = system: Streptococcus pyogenes; assay: Antibacterial activity against Streptococcus pyogenes ATCC 19615 by standard broth microdilution technique; assay type: functional; outline: as §1
[10] = system: Mycobacterium tuberculosis; assay: Antibacterial activity against Mycobacterium tuberculosis by standard broth microdilution technique; assay type: functional
[11] = system: ACHN; assay: (§4) Cytotoxicity against multidrug-resistant human ACHN cells after 72 hrs by fluorometric microculture cytotoxicity assay; assay type: functional, cell-based; outline: as §2
[12] = system: U-937/GTB; assay: Cytotoxicity against human U937 GTB cells after 72 hrs by fluorometric microculture cytotoxicity assay; assay type: functional, cell-based; outline: as §2
[13] = system: L1210; assay: Cytotoxicity against mouse L1210 cells; assay type: functional, cell-based
[14] = system: ACHN; assay: as §4; assay type: functional, cell-based; outline: as §2; remark: listed apart in the source
[15] = system: U-937/GTB; assay: Cytotoxicity against human U937 GTB cells at 80 uM after 72 hrs by fluorometric microculture cytotoxicity assay; assay type: functional, cell-based; outline: as §2
[16] = species on record: Homo sapiens; assay: Cytotoxicity against human RPMI 8226/s cells at 80 uM after 72 hrs by fluorometric microculture cytotoxicity assay; assay type: functional, cell-based; outline: as §2
[17] = system: CEM/s; assay: Cytotoxicity against human CEM/s cells at 80 uM after 72 hrs by fluorometric microculture cytotoxicity assay; assay type: functional, cell-based; outline: as §2

Row | SMILES | MIC [1] [µg/mL] | IC50 [2] [µM] | MIC [3] [µg/mL] | MIC [4] [µg/mL] | MIC [5] [µg/mL] | IC50 [8] [µM] | MIC [10] [µg/mL] | IC50 [11] [µM] | IC50 [12] [µM] | also measured
1 | C=C1CC[C@H]2C(C)(C)CCC[C@]2(C)[C@H]1CC/C(C)=C/Cn1c[n+](C)c2nc[n-]/c(=N\OC)c21 | 8 (≈ 17.7 µM) | 0.2 | 4 (≈ 8.86 µM) | 4 (≈ 8.86 µM) | 2 (≈ 4.43 µM) | 2.33 | > 6.25 | 8.01 | 1.03 | MIC [6]: 32 µg/mL (≈ 70.8 µM); MIC [7]: 8 µg/mL (≈ 17.7 µM); MIC [9]: 2 µg/mL (≈ 4.43 µM)
2 | C/C(=C\Cn1c[n+](C)c2ncnc(N)c21)CC[C@@]1(C)[C@H](C)CC[C@@]2(C)C(COC(=O)c3cc(Br)c[nH]3)=CCC[C@@H]12 | – | – | – | – | – | – | – | – | – | IC50 [13]: 4.8 µM
3 | C=C1CC[C@H]2C(C)(C)CCC[C@]2(C)[C@H]1CC/C(C)=C/Cn1c[n+](C)c2ncnc(N)c21.[Cl-] | 8 | 3.7 | 16 | 8 | 1 | 4.68 | > 6.25 | 25 | 5.59 | MIC [6]: 16 µg/mL; MIC [7]: 8 µg/mL; MIC [9]: 2 µg/mL
4 | C=C1CC[C@H]2C(C)(C)CCC[C@]2(C)[C@H]1CC/C(C)=C/Cn1c[n+](C)c2nc[n-]/c(=N\OC(C)(C)C)c21 | 32 (≈ 64.8 µM) | > 80 | 4 (≈ 8.1 µM) | 4 (≈ 8.1 µM) | 6 (≈ 12.2 µM) | > 80 | 3.13 (≈ 6.34 µM) | > 80 | > 80 | Activity [14]: inactive; Activity [15]: inactive; Activity [16]: inactive; Activity [17]: inactive
5 | CO[C@H]1/C=C/O[C@@]2(C)Oc3c(C)c(O)c4c(O)c(c(/C=N/N5CCN(C)CC5)c(O)c4c3C2=O)NC(=O)/C(C)=C\C=C\[C@H](C)[C@H](O)[C@@H](C)[C@@H](O)[C@@H](C)[C@H](OC(C)=O)[C@@H]1C [RIFAMPIN] | – | – | – | – | – | – | 0.25 (≈ 0.304 µM) | – | – | –
6 | COc1cccc2c1C(=O)c1c(O)c3c(c(O)c1C2=O)C[C@@](O)(C(=O)CO)C[C@@H]3O[C@H]1C[C@H](N)[C@H](O)[C@H](C)O1 [DOXORUBICIN] | – | 0.13 | – | – | – | 0.18 | – | – | – | –
7 | Cc1ncc([N+](=O)[O-])n1CCO [METRONIDAZOLE] | – | – | 0.5 (≈ 2.92 µM) | 1 (≈ 5.84 µM) | – | – | – | – | – | –
8 | CC(=O)O[C@H]1C(=O)[C@@]2(C)[C@H]([C@H](OC(=O)c3ccccc3)[C@]3(O)C[C@H](OC(=O)[C@H](O)[C@@H](NC(=O)c4ccccc4)c4ccccc4)C(C)=C1C3(C)C)[C@]1(OC(C)=O)CO[C@@H]1C[C@@H]2O [PACLITAXEL] | – | 0.007 | – | – | – | 0.007 | – | – | – | –
